Measured values: article PMC4298701 (Diabetes, 2007)
pIC50: −log10 of the molar value.

How the values were obtained:
ZDF rats [1] = assay: Ceramide and glycosphingolipid levels in liver of ZDF rats; format: in vivo; details: mean ± SD
sphingomyelinase = target: T1, sphingomyelinase (Homo sapiens, UniProt P17405); assay: Sphingomyelinase inhibition; format: biochemical; details: at a concentration <1 μmol/l
T1 sequence (P17405 47-631): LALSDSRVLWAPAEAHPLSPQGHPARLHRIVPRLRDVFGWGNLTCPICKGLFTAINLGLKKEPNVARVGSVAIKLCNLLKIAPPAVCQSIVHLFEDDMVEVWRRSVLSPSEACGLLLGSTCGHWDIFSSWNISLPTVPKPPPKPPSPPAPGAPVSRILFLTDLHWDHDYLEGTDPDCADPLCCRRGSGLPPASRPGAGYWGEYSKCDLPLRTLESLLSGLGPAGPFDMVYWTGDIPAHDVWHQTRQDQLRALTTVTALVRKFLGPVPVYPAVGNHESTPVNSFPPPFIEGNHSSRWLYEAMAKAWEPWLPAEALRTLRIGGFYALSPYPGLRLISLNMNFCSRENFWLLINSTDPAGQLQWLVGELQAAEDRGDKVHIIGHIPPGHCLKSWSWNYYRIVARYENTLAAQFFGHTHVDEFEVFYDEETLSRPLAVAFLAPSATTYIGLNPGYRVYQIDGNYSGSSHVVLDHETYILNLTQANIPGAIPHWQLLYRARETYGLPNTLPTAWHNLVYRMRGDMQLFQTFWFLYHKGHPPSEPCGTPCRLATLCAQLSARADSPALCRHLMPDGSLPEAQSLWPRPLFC

3T3-L1 adipocytes [2] = assay: Sphingolipid content of 3T3-L1 adipocytes; format: cell-based; details: TNF-α 0.6 nmol/l + AMP-DNM 10 μmol/l, 24 h, mean ± SE
rodents = assay: Tolerability in rodents; format: in vivo; details: up to 100 mg · kg−1 · day−1 for 2 months
[3] = target: debranching enzyme (α-1, 6-glucosidase) (Homo sapiens, UniProt P35573); assay: Debranching enzyme, erythrocyte preparation; format: biochemical; details: at a concentration <1 μmol/l; data not shown
Sequence of debranching enzyme (α-1, 6-glucosidase) (P35573 whole entry): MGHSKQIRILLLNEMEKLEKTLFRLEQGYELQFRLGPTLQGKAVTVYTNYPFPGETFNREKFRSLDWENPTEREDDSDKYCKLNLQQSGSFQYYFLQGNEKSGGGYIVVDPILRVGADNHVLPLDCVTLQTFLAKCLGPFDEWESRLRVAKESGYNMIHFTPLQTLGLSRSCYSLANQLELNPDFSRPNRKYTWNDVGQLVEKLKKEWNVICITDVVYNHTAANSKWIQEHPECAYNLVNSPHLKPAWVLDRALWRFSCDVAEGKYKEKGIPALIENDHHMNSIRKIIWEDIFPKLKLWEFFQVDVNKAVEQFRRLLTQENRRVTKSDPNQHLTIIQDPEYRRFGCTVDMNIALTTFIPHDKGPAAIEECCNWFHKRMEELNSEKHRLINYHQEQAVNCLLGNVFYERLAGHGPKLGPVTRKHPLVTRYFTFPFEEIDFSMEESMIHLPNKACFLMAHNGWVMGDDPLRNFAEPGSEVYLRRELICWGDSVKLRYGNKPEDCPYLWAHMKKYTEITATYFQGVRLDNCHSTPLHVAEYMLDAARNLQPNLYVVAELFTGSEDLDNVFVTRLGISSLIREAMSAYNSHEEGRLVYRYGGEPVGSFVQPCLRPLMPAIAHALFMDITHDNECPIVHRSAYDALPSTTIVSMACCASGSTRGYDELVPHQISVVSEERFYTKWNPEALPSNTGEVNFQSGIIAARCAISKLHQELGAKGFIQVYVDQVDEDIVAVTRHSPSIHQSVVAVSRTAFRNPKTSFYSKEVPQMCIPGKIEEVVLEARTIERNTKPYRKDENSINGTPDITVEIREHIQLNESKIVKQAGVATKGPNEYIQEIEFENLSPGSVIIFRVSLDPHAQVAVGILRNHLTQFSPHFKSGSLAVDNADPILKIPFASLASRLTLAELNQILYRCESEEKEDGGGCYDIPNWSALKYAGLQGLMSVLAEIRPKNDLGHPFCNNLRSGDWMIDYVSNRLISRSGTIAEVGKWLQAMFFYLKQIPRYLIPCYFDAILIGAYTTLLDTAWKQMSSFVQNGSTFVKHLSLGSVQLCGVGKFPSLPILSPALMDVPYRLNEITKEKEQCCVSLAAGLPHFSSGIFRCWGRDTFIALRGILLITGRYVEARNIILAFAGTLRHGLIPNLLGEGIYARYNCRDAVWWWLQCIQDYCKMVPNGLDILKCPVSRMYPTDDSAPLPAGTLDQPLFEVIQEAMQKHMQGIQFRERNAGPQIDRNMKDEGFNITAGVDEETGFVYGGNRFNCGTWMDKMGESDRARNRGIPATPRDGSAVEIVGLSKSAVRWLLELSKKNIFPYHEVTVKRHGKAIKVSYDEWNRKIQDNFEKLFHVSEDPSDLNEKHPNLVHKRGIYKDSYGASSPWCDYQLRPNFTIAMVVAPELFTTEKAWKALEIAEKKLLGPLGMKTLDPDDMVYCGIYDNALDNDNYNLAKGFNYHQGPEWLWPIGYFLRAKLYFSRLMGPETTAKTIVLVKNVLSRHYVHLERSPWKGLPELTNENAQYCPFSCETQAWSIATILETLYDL

[4] = test system: C57Bl/6J mice fed a high-fat diet; assay: Glucose homeostasis in high-fat diet-induced glucose-intolerant C57Bl/6J mice; format: in vivo; details: high-fat diet C57Bl/6J mice, 2 weeks, ± SD
Outline: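 C57Bl/6J mice were made glucose-intolerant by 4 weeks on a high-fat diet (16.4% protein, 25.5% carbohydrate, 58.0% fat). They then received test compound by daily oral gavage at 0, 5 or 25 mg·kg−1·day−1 for 2 weeks, n = 8 per group. Fasted blood glucose was measured; means ± SD.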

3T3-L1 adipocytes [5] = assay: Cell surface expression of GM3; format: cell-based; details: 10 μmol/l AMP-DNM, TNF-α 0.6 nmol/l, 24 h
Outline: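 Fully differentiated 3T3-L1 adipocytes were serum-deprived in DMEM plus 1% BSA and treated for 24 h with vehicle, test compound (10 μmol/l) and/or TNF-α (0.6 nmol/l). Basal cells (no insulin) were stained with monoclonal anti-GM3 and FITC- or Alexa 488-conjugated secondary antibody, then read by flow cytometry as % viable cells GM3-positive. Means ± SE of four independent experiments.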

[6] = Plasma levels, accumulation and metabolism after administration to rodents; format: in vivo
3T3-L1 adipocytes [7] = assay: Insulin signaling in TNF-α-treated 3T3-L1 adipocytes; format: cell-based; details: 10 μmol/l AMP-DNM, TNF-α 0.6 nmol/l, 24 h
[8] = Plasma levels of AMP-DNM in mice; format: in vivo
Outline: (§1)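 Plasma test compound was measured by HPLC followed by mass spectrometry, with blood taken by tail vein, retro-orbital or cardiac puncture. Half-life was determined in mice and rats. For plasma concentration, six-week-old C57Bl/6J mice (n = 4) were dosed at 25 mg·kg−1·day−1 for 14 days and sampled during treatment; mean ± SE.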

ob/ob mice [9] = assay: Hyperinsulinemic-euglycemic clamp in ob/ob mice; format: in vivo; details: 25 mg · kg body wt−1 · day−1, clamp
maltase = assay: Maltase, homogenates of freshly isolated rat intestine; format: biochemical; details: read-out: IC50 maltase; rat intestine homogenate
[10] = Plasma levels of AMP-DNM in rats; format: in vivo
Outline: as §1

glycogen synthase = assay: Glycogen synthase inhibition; format: biochemical; details: at a concentration <1 μmol/l; data not shown
sucrase = sucrase (Rattus norvegicus, UniProt P23739); assay: Sucrase, homogenates of freshly isolated rat intestine; format: biochemical; details: read-out: IC50 sucrase; rat intestine homogenate
Sequence of sucrase (P23739 1014-1841 limits assumed): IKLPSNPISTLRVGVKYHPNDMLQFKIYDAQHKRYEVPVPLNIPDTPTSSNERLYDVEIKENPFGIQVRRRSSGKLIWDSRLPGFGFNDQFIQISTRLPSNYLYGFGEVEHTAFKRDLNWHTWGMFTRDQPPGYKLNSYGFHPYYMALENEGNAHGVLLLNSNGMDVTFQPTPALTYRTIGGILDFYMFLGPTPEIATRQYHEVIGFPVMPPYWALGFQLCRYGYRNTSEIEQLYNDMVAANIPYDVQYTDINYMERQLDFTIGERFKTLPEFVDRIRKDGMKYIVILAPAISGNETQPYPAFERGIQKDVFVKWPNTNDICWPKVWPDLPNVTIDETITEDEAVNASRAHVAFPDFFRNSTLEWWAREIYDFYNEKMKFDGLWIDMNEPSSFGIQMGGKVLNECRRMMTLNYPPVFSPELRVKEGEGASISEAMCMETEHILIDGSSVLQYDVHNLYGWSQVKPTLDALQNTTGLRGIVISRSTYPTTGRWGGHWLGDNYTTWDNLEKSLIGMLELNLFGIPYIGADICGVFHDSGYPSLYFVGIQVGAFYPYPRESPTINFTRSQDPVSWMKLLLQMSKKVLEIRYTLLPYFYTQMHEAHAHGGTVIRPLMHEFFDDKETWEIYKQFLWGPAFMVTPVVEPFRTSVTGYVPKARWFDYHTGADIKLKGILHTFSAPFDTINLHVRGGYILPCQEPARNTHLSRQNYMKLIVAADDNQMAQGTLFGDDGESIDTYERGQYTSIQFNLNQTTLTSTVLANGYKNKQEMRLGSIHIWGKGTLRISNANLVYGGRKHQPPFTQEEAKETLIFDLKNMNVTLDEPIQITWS
Sequence of sucrase (P23739 1-1013 partner limits assumed): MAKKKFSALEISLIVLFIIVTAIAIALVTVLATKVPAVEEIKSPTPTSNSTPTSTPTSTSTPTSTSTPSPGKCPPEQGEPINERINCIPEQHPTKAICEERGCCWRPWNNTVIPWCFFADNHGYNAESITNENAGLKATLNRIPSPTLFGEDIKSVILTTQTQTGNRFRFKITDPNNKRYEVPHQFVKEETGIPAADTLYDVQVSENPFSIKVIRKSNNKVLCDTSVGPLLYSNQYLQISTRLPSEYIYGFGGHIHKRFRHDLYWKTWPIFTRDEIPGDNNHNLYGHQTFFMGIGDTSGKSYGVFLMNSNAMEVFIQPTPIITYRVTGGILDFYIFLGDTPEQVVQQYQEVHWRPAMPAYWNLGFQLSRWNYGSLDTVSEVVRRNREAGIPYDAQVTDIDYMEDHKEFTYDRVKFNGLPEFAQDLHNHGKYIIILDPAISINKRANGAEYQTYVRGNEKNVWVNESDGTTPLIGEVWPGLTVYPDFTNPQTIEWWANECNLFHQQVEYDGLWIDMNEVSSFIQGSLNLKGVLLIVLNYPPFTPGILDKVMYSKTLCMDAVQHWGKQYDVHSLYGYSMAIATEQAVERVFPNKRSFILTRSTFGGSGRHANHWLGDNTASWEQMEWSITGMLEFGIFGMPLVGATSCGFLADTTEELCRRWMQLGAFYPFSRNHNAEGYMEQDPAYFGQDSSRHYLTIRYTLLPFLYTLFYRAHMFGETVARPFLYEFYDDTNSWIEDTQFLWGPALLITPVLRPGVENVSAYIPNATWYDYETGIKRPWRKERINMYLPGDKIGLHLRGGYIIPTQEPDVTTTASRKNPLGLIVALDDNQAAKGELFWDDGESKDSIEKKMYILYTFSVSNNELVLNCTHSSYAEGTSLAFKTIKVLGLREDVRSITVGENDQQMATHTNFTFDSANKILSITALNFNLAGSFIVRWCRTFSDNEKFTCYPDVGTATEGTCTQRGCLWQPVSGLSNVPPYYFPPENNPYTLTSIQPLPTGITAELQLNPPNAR

C57Bl/6J mice = assay: Ceramide and glycosphingolipids in liver and muscle of normal C57Bl/6J mice; format: in vivo
acid α-glucosidase = acid α-glucosidase (Homo sapiens, UniProt P10253); assay: Acid α-glucosidase inhibition; format: biochemical; details: at a concentration <1 μmol/l
ob/ob mice [11] = assay: Glucose homeostasis, A1C and liver lipids/glycogen in ob/ob mice; format: in vivo
Outline: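 ob/ob mice (C57Bl/6J background) were fed diet containing test compound at 25 mg·kg−1·day−1, with wild-type mice as reference; A1C was measured after 9 weeks. For oral glucose tolerance, animals were fasted >6 h and gavaged with glucose (1 or 2 g/kg). […] Means ± SE; two-tailed Student's t test.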

[12] = test system: endoplasmic reticulum–trimming α-glucosidases; assay: ER-trimming α-glucosidases inhibition; format: biochemical; details: at a concentration <1 μmol/l
[13] = In vitro incubation with microsomes; format: in vitro ADME; details: 4 h; not shown
ZDF rats [14] = assay: A1C in ZDF rats; format: in vivo
ob/ob mice [15] = assay: Ceramide and glucosylceramide in liver and muscle of ob/ob mice; format: in vivo
[16] = with insulin (100 nmol/l, 5 min)
[17] = oral administration of 25 mg/kg body wt
[18] = C57Bl/6J mice, 25 mg · kg−1 · day−1, 14 days
[19] = normal C57Bl/6J mice, 25 mg AMP-DNM/kg, 2 weeks, mean ± SD
[20] = ob/ob mice, 25 mg · kg body wt−1 · day−1
[21] = 25 mg AMP-DNM/kg, 2 weeks, mean ± SD

Structure (SMILES): OC[C@@H]1[C@@H](O)[C@H](O)[C@@H](O)CN1CCCCCOCC12CC3CC(CC(C3)C1)C2 [AMP-DNM, N-(5′-adamantane-1′-yl-methoxy)-pentyl-1-deoxynojirimycin]
- Liver Ceramide (ZDF rats [1]; 5 mg · kg−1 · day−1, 10 weeks): 416 ± 24 nmol/g wet wt
- Liver GDA1 (ZDF rats [1]; 5 mg · kg−1 · day−1, 10 weeks): 15.5 ± 1.7 nmol/g wet wt
- Liver GM1 (ZDF rats [1]; 5 mg · kg−1 · day−1, 10 weeks): 11.4 ± 2.2 nmol/g wet wt
- Liver GM2 (ZDF rats [1]; 5 mg · kg−1 · day−1, 10 weeks): 5.9 ± 0.9 nmol/g wet wt
- Liver GM3 (ZDF rats [1]; 5 mg · kg−1 · day−1, 10 weeks): 21.3 ± 2.9 nmol/g wet wt
- Liver Glucosylceramide (ZDF rats [1]; 5 mg · kg−1 · day−1, 10 weeks): 53.4 ± 5.7 nmol/g wet wt
- Liver Ceramide (ZDF rats [1]; 25 mg · kg−1 · day−1, 10 weeks): 451 ± 37 nmol/g wet wt
- Liver GDA1 (ZDF rats [1]; 25 mg · kg−1 · day−1, 10 weeks): 7.9 ± 0.9 nmol/g wet wt
- Liver GM1 (ZDF rats [1]; 25 mg · kg−1 · day−1, 10 weeks): 5.6 ± 1.1 nmol/g wet wt
- Liver GM2 (ZDF rats [1]; 25 mg · kg−1 · day−1, 10 weeks): 4.8 ± 0.8 nmol/g wet wt
- Liver GM3 (ZDF rats [1]; 25 mg · kg−1 · day−1, 10 weeks): 17.3 ± 2.7 nmol/g wet wt
- Liver Glucosylceramide (ZDF rats [1]; 25 mg · kg−1 · day−1, 10 weeks): 47.4 ± 5.2 nmol/g wet wt
- inhibition of sphingomyelinase activity (sphingomyelinase): no significant inhibition
- Ceramide (3T3-L1 adipocytes [2]; [16]): 1,241 ± 99 pmol/well
- GM3 (3T3-L1 adipocytes [2]; [16]): 1,988 ± 169 pmol/well
- Ceramide (3T3-L1 adipocytes [2]; without insulin): 1,241 ± 88 pmol/well
- GM2 (3T3-L1 adipocytes [2]; without insulin): 267 ± 18 pmol/well
- GM3 (3T3-L1 adipocytes [2]; without insulin): 2,205 ± 138 pmol/well
- overt toxicity (rodents): did not result in any overt toxicity
- effect on cytosolic debranching enzyme [3]: unaffected
- fasting blood glucose ([4]; 5 mg · kg−1 · day−1 oral gavage): 9.46 ± 0.26 mmol/L
- fasting blood glucose ([4]; 25 mg · kg−1 · day−1 oral gavage): 7.74 ± 0.40 mmol/L
- TNF-α-increased cell surface levels of GM3 gangliosides (3T3-L1 adipocytes [5]): blocked
- accumulation with daily exposure ([6]; daily exposure over 28 days): does not accumulate
- in vivo metabolism (mass spectrometric analysis of urine and plasma) ([6]; in vivo): No significant in vivo metabolism
- maximal plasma concentration [6, 17]: 5 µmol/L
- time of maximal plasma concentration [6, 17]: 30 min
- TNF-α-impaired insulin receptor autophosphorylation, IRS-1 tyrosine phosphorylation and Ser-473 phosphorylation of Akt (3T3-L1 adipocytes [7]): significantly ameliorated
- plasma concentration of AMP-DNM ([8]; C57Bl/6J mice, 25 mg · kg body wt−1 · day−1 for 14 days, mean ± SE): 108 ± 6 nM
- plasma half-life ([8]; mice): ~ 3.1 h
- decrease in hepatic glucose production (Ra) (ob/ob mice [9]): ~ 26%
- increase in glucose disposal (Rd) (ob/ob mice [9]): ~ 29%
- whole-body insulin sensitivity (ob/ob mice [9]): marked improvement
- pIC50 (maltase): 4.74
- plasma half-life [10]: ~4.2 h
- effect on glycogen synthase (glycogen synthase): unaffected
- pIC50 (sucrase): 5.35
- reduction of ganglioside GM3 in liver (C57Bl/6J mice; [18]): 28 ± 6%
- reduction of liver glucosylceramide (C57Bl/6J mice; [18]): 41 ± 5%
- Cer, liver (C57Bl/6J mice; [19]): 10.31 ± 0.96 nmol/mg protein
- Cer, muscle (C57Bl/6J mice; [19]): 1.47 ± 0.22 nmol/mg protein
- GlcCer, liver (C57Bl/6J mice; [19]): 1.24 ± 0.09 nmol/mg protein
- GlcCer, muscle (C57Bl/6J mice; [19]): 0.89 ± 0.22 nmol/mg protein
- inhibition of acid α-glucosidase activity (acid α-glucosidase): no significant inhibition
- triglyceride concentration in liver (ob/ob mice [11]; AMP-DNM-fed ob/ob mice): 80 ± 11 nmol/mg liver
- blood glucose concentrations (ob/ob mice [11]; [20]): pronounced reduction
- effect on body weight or food intake (ob/ob mice [11]; [20]): no significant effect
- A1C concentration (ob/ob mice [11]; ob/ob mice, 25 mg · kg body wt−1 · day−1 for 9 weeks): 4.82 ± 0.85%
- AUC of blood glucose concentrations, oral glucose tolerance test (ob/ob mice [11]; ob/ob mice, 25 mg/kg for 8 days, glucose 1 g/kg body wt, ± SD): 13.21 ± 1.43 arbitrary units per minute
- inhibition of endoplasmic reticulum–trimming α-glucosidases [12]: no significant inhibition
- recovered after in vitro incubation with microsomes [13]: More than 90%
- A1C (ZDF rats [14]; 25 mg · kg−1 · day−1, 9 weeks): 6.31 ± 0.68%
- A1C (ZDF rats [14]; 60 mg · kg body wt−1 · day−1, 10 weeks, separate experiment): 5.4 ± 0.4%
- Cer, liver (ob/ob mice [15]; [21]): 95.9 ± 11.6 nmol/mg protein
- Cer, muscle (ob/ob mice [15]; [21]): 1.29 ± 0.24 nmol/mg protein
- GlcCer, liver (ob/ob mice [15]; [21]): 2.24 ± 0.14 nmol/mg protein
- GlcCer, muscle (ob/ob mice [15]; [21]): 1.41 ± 0.16 nmol/mg protein
- decrease of glucosylceramide content of muscle (ob/ob mice [15]; 25 mg · kg−1 · day−1, two weeks): 45 ± 23%
